FAK blocker – blocks human focal adhesion kinase activity; Q05397; biochemical FAK kinase activity assay; inhibition, %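 (tested at 7 µM)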; hit rate 0.84% among 97,000; AID 727;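 further: 0% = DMSO and 100% = reference compound high control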
PLK1 PBD inh – inhibitors of human Plk1 polo box domain binding; hit rate 0.13% among 97,000; AID 693; P53350; Plk1 PBD phosphopeptide binding, fluorescence polarization; inhibition, %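 (tested at about 20 µM)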; in the data active means inhibition above about 34%, passing the limit was not always enough
PLK1 kinase inh – inhibitors of human PLK1 kinase. recombinant PLK1 kinase, TR-FRET peptide phosphorylation. inhibition, % at 10 µM. hit rate 0.53% among 97,000. AID 619;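 active means inhibition of 50% or more in the single-concentration screen; inactive means inhibition below 50%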;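 further: 0% = DMSO max control and 100% = H-89 dihydrochloride min control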
PTK2B oligo ant – blocks oligomerization of human Pyk2 in cells; hit rate 0.83% among 99,000; Q293 cells, Pyk2 FERM NanoBiT luminescence; active compounds read low; Q14289; z-score (the deposit names both 25 µM and 10 µM);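 active means Z-score of -3 or lower, scaled per plate to the spread of control and sample wells; inactive means z-score above -3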;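 further: negative z-score means lost luminescence so less FERM oligomerization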
HIV Rev-RRE inh – inhibitors of HIV-1 Rev-RRE RNA interaction. P05866. Rev peptide-RRE RNA binding, FRET. inhibition, % at 8 µM. hit rate 0.79% among 97,000. AID 704;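 active means inhibition above the screen-wide mean plus 3 SD, cut at about 35% in these data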;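 further: 0% = median DMSO wells and 100% = median Neomycin B control wells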
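Probe or stimulus: fluorescein-Rev peptide as binding partner; assay system: Cy5-tagged RRE RNA duplex with fluorescein-tagged Rev peptide; timing: 5 min compound–RNA preincubation, then 15 min with peptide, 25 °C; medium: HEPES pH 7.5 buffer with KCl, MgCl2, NaCl and EDTA; signal: fluorescein-to-Cy5 FRET, 480 nm excitation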
Cav3 T inh – blocks human Cav3.2 T-type calcium channel | O95180 | Cav3.2-expressing cells, Fluo-4 calcium fluorescence FDSS; active compounds read low | B-score at 10 µM | hit rate 4% among 100,000;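 active means single-dose well whose peak fluorescence ratio is a statistical outlier from its plate by either plate-standardised score or position-corrected B-score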
Target sequence (O95180 whole entry, looked up): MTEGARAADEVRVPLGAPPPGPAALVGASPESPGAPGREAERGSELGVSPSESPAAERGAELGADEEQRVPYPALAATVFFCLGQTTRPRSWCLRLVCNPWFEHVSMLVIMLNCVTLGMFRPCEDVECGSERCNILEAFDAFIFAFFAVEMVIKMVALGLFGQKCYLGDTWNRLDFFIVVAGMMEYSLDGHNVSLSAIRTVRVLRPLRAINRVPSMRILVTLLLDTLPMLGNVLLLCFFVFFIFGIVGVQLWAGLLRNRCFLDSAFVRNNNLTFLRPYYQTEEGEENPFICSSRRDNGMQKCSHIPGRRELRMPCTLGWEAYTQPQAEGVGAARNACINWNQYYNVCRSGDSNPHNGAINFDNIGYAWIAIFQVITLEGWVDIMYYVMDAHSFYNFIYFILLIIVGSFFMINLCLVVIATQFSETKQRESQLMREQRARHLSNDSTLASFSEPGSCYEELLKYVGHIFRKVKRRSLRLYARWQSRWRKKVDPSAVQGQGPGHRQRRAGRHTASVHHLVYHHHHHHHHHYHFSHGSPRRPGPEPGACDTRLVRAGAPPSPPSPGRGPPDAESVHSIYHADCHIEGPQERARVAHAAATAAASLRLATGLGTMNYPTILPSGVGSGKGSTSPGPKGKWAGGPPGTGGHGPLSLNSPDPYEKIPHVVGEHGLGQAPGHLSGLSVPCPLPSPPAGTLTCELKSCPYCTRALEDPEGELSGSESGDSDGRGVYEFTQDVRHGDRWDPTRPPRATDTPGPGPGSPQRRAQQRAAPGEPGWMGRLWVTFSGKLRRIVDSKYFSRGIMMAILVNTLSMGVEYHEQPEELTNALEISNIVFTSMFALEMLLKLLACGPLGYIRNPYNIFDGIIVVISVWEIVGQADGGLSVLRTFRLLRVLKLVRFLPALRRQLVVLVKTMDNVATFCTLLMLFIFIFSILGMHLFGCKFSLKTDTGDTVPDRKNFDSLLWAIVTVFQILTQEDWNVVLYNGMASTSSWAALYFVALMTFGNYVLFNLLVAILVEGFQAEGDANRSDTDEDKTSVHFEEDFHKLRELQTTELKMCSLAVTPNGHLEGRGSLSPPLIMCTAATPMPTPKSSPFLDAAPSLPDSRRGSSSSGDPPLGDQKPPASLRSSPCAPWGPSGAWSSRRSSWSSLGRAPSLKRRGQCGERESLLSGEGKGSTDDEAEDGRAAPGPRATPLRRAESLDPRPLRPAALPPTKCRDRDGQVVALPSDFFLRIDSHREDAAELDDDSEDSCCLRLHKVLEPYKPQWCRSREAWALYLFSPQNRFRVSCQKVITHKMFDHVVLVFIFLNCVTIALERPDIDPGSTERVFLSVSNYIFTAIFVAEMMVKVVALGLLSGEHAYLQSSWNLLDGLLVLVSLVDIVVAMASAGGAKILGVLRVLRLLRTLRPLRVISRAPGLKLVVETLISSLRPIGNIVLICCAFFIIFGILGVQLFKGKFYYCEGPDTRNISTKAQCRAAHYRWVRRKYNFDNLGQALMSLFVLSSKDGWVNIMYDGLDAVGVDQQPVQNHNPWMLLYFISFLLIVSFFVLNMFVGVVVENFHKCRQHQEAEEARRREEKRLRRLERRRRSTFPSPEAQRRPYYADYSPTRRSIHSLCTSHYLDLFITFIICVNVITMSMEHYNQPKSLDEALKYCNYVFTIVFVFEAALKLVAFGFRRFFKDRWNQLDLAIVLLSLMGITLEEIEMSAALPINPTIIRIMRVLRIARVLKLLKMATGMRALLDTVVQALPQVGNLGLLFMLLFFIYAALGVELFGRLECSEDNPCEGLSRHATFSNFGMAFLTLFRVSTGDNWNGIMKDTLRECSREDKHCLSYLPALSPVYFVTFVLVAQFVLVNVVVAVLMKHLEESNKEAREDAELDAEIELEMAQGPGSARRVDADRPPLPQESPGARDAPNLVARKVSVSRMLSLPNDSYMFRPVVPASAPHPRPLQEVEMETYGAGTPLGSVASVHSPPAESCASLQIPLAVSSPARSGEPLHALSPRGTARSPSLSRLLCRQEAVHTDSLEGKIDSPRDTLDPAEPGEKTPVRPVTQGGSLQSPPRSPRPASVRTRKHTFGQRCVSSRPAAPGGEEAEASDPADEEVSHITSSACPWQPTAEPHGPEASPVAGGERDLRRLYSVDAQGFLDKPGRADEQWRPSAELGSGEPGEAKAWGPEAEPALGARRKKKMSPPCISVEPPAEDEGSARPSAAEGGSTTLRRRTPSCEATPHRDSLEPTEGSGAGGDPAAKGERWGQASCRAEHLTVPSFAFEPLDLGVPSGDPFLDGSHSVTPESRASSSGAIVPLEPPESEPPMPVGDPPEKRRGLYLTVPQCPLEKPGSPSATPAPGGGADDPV
FAK inh confirm – FAK (human) inhibition confirmed | hit rate 28% among 750 | AID 794 | shares compounds with FAK blocker | FAK kinase biochemical inhibition assay | inhibition, % at 7 µM
* hit, by the source's call; x = no result shown; [ ] = remark or other dose. Compounds with a hit are over-represented: about 5.8% of the library has one in this group of screens. Unless noted, no stated cut-off is given here; in the data, active means inhibition above about 19%; inactive means the rest.

SMILES	FAK blocker	PLK1 PBD inh	PLK1 kinase inh	PTK2B oligo ant	HIV Rev-RRE inh	Cav3 T inh	FAK inh confirm
O=C(Nc1ccc(Cl)cc1Cl)c1cccc(N2C(=O)C=CC2=O)c1	x	x	-4	x	x	x	x
N#Cc1nc(-c2cccs2)oc1NCc1ccccc1	22*	-18	-5	-1.4	12	-3.2	11
Cn1c(=O)c2c(nc(CN3CCN(C(=O)c4ccco4)CC3)n2CCCc2ccccc2)n(C)c1=O	3	-1	-20	x	7	x	x
O=C(NNC(=O)C(c1ccccc1)c1ccccc1)c1cccs1	-2	19	-7	0.92	6	0.12	x
COc1cccc(C(=O)NCC(=O)n2nc(C)cc2C)c1	4	-17	10	-0.13	2	-0.35	x
O=C(N/N=C/c1ccco1)Nc1ccccc1	x	x	x	0.27	x	x	x
Cc1ccc(C(=O)N2c3ccccc3N(Cc3ccccc3)C(=O)C2(C)C)cc1	-6	-24	-3	-1.3	6	-2	x
Cc1ccc(CN2C3=NCCCN3c3ccccc32)cc1	-2	7	-4	0.24	-1	0.018	x
COc1ccc(O)c(C(=O)c2cnn(C(=O)c3cc(C)oc3C)c2)c1	x	x	x	-0.04	x	2	x
COc1cccc(-n2cnc3sc(C)c(C)c3c2=O)c1	x	x	x	-0.09	x	x	x
Cc1cc(N)n(-c2ccc3ccccc3c2)n1	0	-17	-5	-2	13	1.2	x
COCCNC(=O)C(c1ccc(C)o1)N(C(=O)c1snc(C(N)=O)c1N)c1cc(C)cc(C)c1 (stereo unspecified)	23*	8	-12	-2.3	1	-0.75	8
CC(C)(C)c1nc(SCC(=O)NCc2ccco2)c2ccccc2n1	38*	-6	-15	0.41	6	-1.4	17
O=C1CCCC2=C1C(c1ccc(Cl)cc1)C1C(=O)c3ccccc3C1=N2 (stereo unspecified)	23*	-10	-5	-2.9	3	-4	6
CC(=O)NC1(c2nnnn2CCOC(=O)Nc2ccc(Cl)cc2)CCCCC1	-3	-23	-10	-0.02	4	0.31	x
Cc1cc(NC(=O)Cc2cccs2)no1	40*	-19	-15	1.1	-2	x	28*
CCOC(=O)c1sc(Nc2cccc(C)c2C)nc1C	12	-6	-10	x	13	x	x
CCC(=O)Nc1nnc(Sc2ccc(N(C)C)cc2)s1	21*	-10	-8	0.37	4	x	1
COCc1cc(C)nc(OCC(=O)N/N=C/c2cccc(OC)c2)c1C#N	6	-2	-1	-0.08	5	0.9	x
Cc1cc2ncn(S(=O)(=O)N(C)C)c2cc1C	19*	-17	-4	0.91	-1	0.42	5
Nc1c(C(=O)NCc2ccccc2)nnn1Cc1ccc(F)cc1	x	x	x	x	x	-0.44	x
O=C(c1ccccc1)N1CCN(c2ccc(Cl)cc2)CC1	1	-15	-9	0.98	0	0.011	x
CCCCc1cc2c(c(NC(=O)CC)n1)c(=O)oc1ccccc12	0	-6	2	0.09	10	0.034	x
Cc1nn(Cc2ccccc2)c(=O)n1N(C)c1ncc(C(F)(F)F)cc1Cl	3	1	-19	2.6	2	-0.84	x
CC(C)CN(CC(C)C)C(=O)CS(=O)(=O)Cc1ccccc1	0	20	-10	0.41	1	0.46	x
SMILES	FAK blocker	PLK1 PBD inh	PLK1 kinase inh	PTK2B oligo ant	HIV Rev-RRE inh	Cav3 T inh	FAK inh confirm
CN(C)c1ccc(-n2cc3c(=O)n(C)c(=O)n(C)c3c2)cc1	27*	-8	-5	-0.63	3	1.4	8
O=C(N/N=C/C=C/c1ccc([N+](=O)[O-])cc1)c1cccs1	56*	-35	-17	-0.06	6	-2	21*
Cc1ccc(C(=O)NNC(=O)CSc2nnc3c(n2)[nH]c2ccc(F)cc23)cc1	69*	-8	-12	-0.06	-39	-0.42	39*
CCn1c(=O)c2c(cnn2C)c2ccccc21	32*	-31	13	-0.39	4	0.66	12
COc1ccc(-c2nnc(Nc3nc4c(OC)cccc4s3)o2)cc1	56*	6	-8	-0.39	11	x	27*
Cc1n[nH]c(C)c1N=Nc1cc(Cl)ccc1Cl	41*	13	54*	-1.2	4	-0.21	21*
O=c1[nH]c(Nc2ccccc2)cc2ccccc12	38*	9	-8	0.41	61*	x	35*
CSc1ccccc1NC(=O)COc1ccc(S(=O)(=O)N2CCCC2)cc1	-2	-8	-12	-1.4	10	-0.43	x
N#Cc1c(/N=C/c2ccco2)oc(-c2ccccc2)c1-c1ccccc1	3	-15	-11	x	9	x	x
CCOC(=O)C1=C(c2ccccc2)OC(N)=C(C#N)C1C1CCCCC1 (stereo unspecified)	24*	-13	-6	-2.9	16	0.063	21*
CCCCc1nc2n[nH]c(N)c2c2c1CCC2	20*	7	35	-1.1	2	-0.01	5
O=C(CCc1ccc(S(=O)(=O)NCCc2ccccc2)cc1)NCc1ccco1	-1	-18	-12	0.74	2	-0.4	x
Cc1ccc(-c2nnn(CC(=O)N(Cc3cccs3)C(C(=O)NC(C)(C)C)c3ccco3)n2)o1 (stereo unspecified)	-4	-28	-6	-1.2	4	-4.8	x
COc1ccc(C(=O)c2sc3nc(-c4ccccc4)ccc3c2N)cc1OC	59*	-21	-22	1.3	97*[fluorescence artefact?]	0.04	34*
CCN1CCN(c2cc(C)c3cc(NC(=O)c4cncc(Br)c4)ccc3n2)CC1	26*	-10	-8	-0.35	0	x	12
CCN(CC)CCn1c2ccccc2c2cnc(N)c(C#N)c21	40*	-19	52*	-0.46	3	1.4	18
COc1ccc(/C=N/NC(=O)CCCOc2ccc(Cl)cc2Cl)cc1[N+](=O)[O-]	23*	-15	-8	-0.05	1	x	9
CCOC(=O)C1=NN(c2ccc(F)cc2)C2=NC(C)=C(C(=O)OC)C(c3cccs3)N12 (stereo unspecified)	1	0	-9	0.32	5	0.006	x
CC(=O)OCC(=O)Nc1ccc(Cl)cc1Cl	x	x	x	0.05	x	0.5	x
Nc1ccc(-c2nc3c(Cl)cc(N)cc3[nH]2)cc1	25*	-15	-1	-0.81	6	0.42	4
Cc1nnc(NC(=O)CSc2ncnc3c2cnn3-c2ccccc2C)s1	30*	-13	-11	0.75	1	-1	2

High-throughput results deposited in PubChem by several laboratories.
